Laboratory results as given in paper PMC7649717 (Analytical chemistry, 2020).
Numbering of substitutions follows the chain as printed.

Legend:
Assay in all cases: isothermal titration calorimetry
Conditions in all cases: PBS, 298 K, 30 μM protein; GFP fusion
[1] = molecular target: T1, GFP-RBP(L19A); ribose binding protein (RBP) (Escherichia coli, UniProt P02925, L44A/T160A/Q260A)
T1 sequence (P02925 26-296 L44A/T160A/Q260A): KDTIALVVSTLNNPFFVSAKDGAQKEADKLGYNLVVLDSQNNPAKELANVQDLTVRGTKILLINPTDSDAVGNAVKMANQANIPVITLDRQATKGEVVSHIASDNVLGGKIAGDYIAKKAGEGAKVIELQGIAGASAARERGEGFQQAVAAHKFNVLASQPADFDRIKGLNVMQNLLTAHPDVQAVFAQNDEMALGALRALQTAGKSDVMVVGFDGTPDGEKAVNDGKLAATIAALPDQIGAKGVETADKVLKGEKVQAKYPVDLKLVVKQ

[2] = molecular target: T2, GFP-RBP(L19A); ribose binding protein (RBP) (Escherichia coli, UniProt P02925, L44A)
T2 sequence (P02925 26-296 L44A): T1 sequence (P02925 26-296 L44A/T160A/Q260A) with A135T, A235Q
Outline: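 GFP-RBP(L19A) expressed in E. coli BL21(DE3) and Ni-affinity purified with on-column 8 M urea unfolding and refolding to strip endogenous ribose, then size-exclusion in PBS. ITC at 298 K: cell held 30 μM protein in PBS against a deionized water reference; ribose at 10x protein concentration in PBS. Kd came from nonlinear regression fits of the binding isotherms.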

[3] = molecular target: T3, GFP-RBP(L19A); ribose binding protein (RBP) (Escherichia coli, UniProt P02925, L44A/Q260A)
T3 sequence (P02925 26-296 L44A/Q260A): T1 sequence (P02925 26-296 L44A/T160A/Q260A) with A135T

Work on `OC1OC[C@@H](O)[C@@H](O)[C@H]1O` (stereo partly drawn) [ribose] yielded a Kd [1] of 130 µM, a Kd [2] of 0.3 ± 0.1 µM and a Kd [3] of 10 µM.
